Source: PubChem BioAssay (several laboratories)
MT stabilizer: stabilizes microtubules in HeLa cells; HeLa tubulin immunostaining HCS, 24 h; share of cells brighter than vehicle mean+2SD; % tubulin-high responders, % at 10 µM; 200,000 tested, 0.83% active;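 active = plate Z-score above 3 for both tubulin-high and condensed-nucleus cell shares, with cell loss under 80%, at 10 µM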;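 also: anti alpha tubulin signal scored within the nucleus-defined area of each cell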
Ba/F3 V617F tox: lowers viability of Ba/F3 cells expressing EpoR and JAK2V617F; 220,000 tested, 1.1% active; AID 1446; ATP luminescence; inhibition, % at 5.6 µM;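 active = inhibition above the campaign mean plus 3 SD over all tested compounds, cut at about 24% in these data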;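 also: cytokine-independent growth of Ba/F3 cells driven by EpoR plus mutant JAK2; 0% = DMSO-treated cells and 100% = JAK inhibitor I control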
APP 5UTR inh: APP translation inhibition; 190,000 tested, 0.82% active; AID 1285; inhibition, % at 2 µM; SH-SY5Y APP 5'UTR-luciferase reporter, luminescence;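 active = inhibition above a set limit, derived from the sample mean plus 3 SD, cut at about 45% in these data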
IEC-6 tox: counter-screen for KLF5 inhibitors: cytotoxicity in IEC-6 cells; IEC-6 cytotoxicity, luminescence viability; inhibition, % at 5 µM; 290,000 tested, 0.78% active;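 also: 0% = plate median of test compound wells and 100% = cytotoxic reference compound wells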
b-catenin transl: beta-catenin nuclear translocation modulation; HeLa beta-catenin nuclear translocation, immunofluorescence imaging; nuclear translocation activity, % at 5 µM; 190,000 tested, 0.3% active; AID 1665;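 active = nuclear translocation activity above 50% at 5 µM, with a well cell count of 50 or more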;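 also: per-cell ratio of nuclear to cytoplasmic median beta-catenin stain intensity; plate controls were DMSO negative control for no effect and GSK-3 inhibitor IX positive control for full effect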
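Read-out: Nuclear/cytoplasmic beta-catenin signal ratio, % activation | Assay system: Human HeLa cell line | Times: 24 h compound exposure at 37°C, 5% CO2 | Signal: Fluorescence imaging of beta-catenin antibody stain plus DAPI | Dosing: 5 µM primary, 0.02–20 µM confirmation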
BaF3 parental: counter-screen for JAK2V617F inhibitors: parental Ba/F3 viability inhibitors; CellTiter-Glo ATP luminescence; inhibition, % at 5.6 µM; 220,000 tested, 1.1% active; AID 1486;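 active = inhibition above a per-campaign cutoff, the mean inhibition of all tested compounds plus 3 SD, cut at about 27% in these data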;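 also: 0% = DMSO wells and 100% = JAK Inhibitor I control wells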
BaF3 parental 2: counter-screen for JAK2V617F inhibitors: parental Ba/F3 viability inhibitors. shares compounds with Ba/F3 V617F tox. inhibition, % at 5.6 µM. CellTiter-Glo luminescence; cells kept alive by added IL-3. 580 tested, 31% active;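 active = cell growth inhibition above the hit limit set in the earlier mutant JAK2 cell screen, cut at about 27% in these data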;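 also: plate controls were DMSO-treated cells for no effect and JAK Inhibitor I control wells for full effect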
JAK2V617F confrm: confirmation: loss of viability in JAK2V617F-dependent Ba/F3 cells; inhibition, % at 5.6 µM; shares compounds with Ba/F3 V617F tox; 580 tested, 66% active; Ba/F3 EpoR-JAK2V617F viability, CellTiter-Glo luminescence;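 active = mean inhibition above the hit cutoff derived in the earlier primary screen, cut at about 25% in these data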;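 also: 0% = DMSO-treated cells and 100% = JAK inhibitor I control wells; higher means lower luminescence from reduced cell ATP and viability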
IEC-6 cytotox cf: confirmation of cytotoxic compounds in rat IEC-6 intestinal epithelial cells; shares compounds with IEC-6 tox; IEC-6 rat intestinal epithelial viability, luminescence; inhibition, % at 5 µM; 1,900 tested, 63% active; AID 1907;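 also: 0% = vehicle and 100% = reference cytotoxic drug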
* marks the source's active call; other numbers are inactive results; ? = inconclusive; nt = not tested or not shown; ! = not confirmed by another sample. The list is not random: actives were taken first. Their share in the collection is about 2.2%. Rule as the data show it, unless noted: active = inhibition above about 22%; inactive = the rest.

SMILES	MT stabilizer	Ba/F3 V617F tox	APP 5UTR inh	IEC-6 tox	b-catenin transl	BaF3 parental	others
CN(C)c1ccc(C(=O)c2ccc(N(C)C)cc2)cc1	46*	21	nt	33*	nt	19	IEC-6 cytotox cf=50*
C=C1[C@@H](C)[C@H]2[C@H](Cc3ccccc3)NC(=O)[C@]23OC(=O)/C=C/[C@H](O)CCC[C@@H](C)C/C=C/[C@H]3[C@@H]1O	nt	44*	54*	87*	13	48*	IEC-6 cytotox cf=85*
CN1C(=O)CN=C(c2ccccc2)c2cc(Cl)ccc21	nt	-8	nt	nt	-2	-4
C=C1C(=O)O[C@H]2[C@H]1[C@H](OC(=O)CC(=O)O[C@@H]1C[C@@H](C)[C@@H]3C=CC(=O)[C@@]3(C)[C@H]3OC(=O)C(=C)[C@H]13)C[C@@H](C)[C@H]1C=CC(=O)[C@]12C	nt	nt	nt	nt	-2	nt
CC1=C2C(=O)C3C(CC=C4CC(O)CCC43C)C2CCC12OC1CC(C)CNC1C2C (stereo not drawn)	nt	nt	nt	0	nt	nt
c1ccc2[nH]c(CCNC3CCCCC3)nc2c1	2	49*	-2	-6	-6	1	BaF3 parental 2=-1;JAK2V617F confrm=-2
CC1(C)C[C@H]2C=C(C=O)[C@]3(C=O)C[C@]3(C)[C@H]2C1	4	63*	96*	1	5	6	BaF3 parental 2=103*;JAK2V617F confrm=100*
O=C1CC(c2ccccc2)CC(O)=C1C=NCCN1CCN(C(=O)Cc2ccccc2)CC1 (stereo not drawn)	2	3	-8	5	nt	28*
CCOC(=O)CSc1ccc(C(=O)N2CCC3(CC2)OCCO3)cc1[N+](=O)[O-]	nt	nt	nt	-1	nt	nt
CN1/C(=C\C=C\C2=[N+](C)c3ccc4ccccc4c3C2(C)C)C(C)(C)c2ccccc21	5	99*	95*	74*	-17	95*	IEC-6 cytotox cf=80*
C[C@H]1CCC[C@@H](O)CCC/C=C/c2cc(O)cc(O)c2C(=O)O1	5	3	3	4	-9	4
NC(=O)c1cn(C2OC(CO)C(O)C2O)c2ncnc(N)c12 (stereo not drawn)	20*	102*	95*	100*	?	102*	IEC-6 cytotox cf=100*
C#CCOc1cc(C2C3=C(COC3=O)Nc3cc4c(cc32)OCO4)ccc1OC (stereo not drawn)	13*	5	92*	78*	80*	25	IEC-6 cytotox cf=57*
CCCC[N+]12CCC(CC1)C(C(O)(c1ccccc1)c1ccccc1)C2 (stereo not drawn)	nt	0	nt	-5	0	3
NNc1n[nH]c(=S)n1N	nt	-1	nt	0	3	5
O=C(O)c1[nH]c(=O)[nH]c(=O)c1F	nt	64*	nt	-1	-3	5	BaF3 parental 2=20;JAK2V617F confrm=67*
C=C1C(=O)O[C@@H]2C[C@@H](C)[C@@H]3C=CC(=O)[C@@]3(C)[C@@H](OC(=O)CC(=O)O[C@H]3[C@@H]4C(=C)C(=O)O[C@@H]4C[C@@H](C)[C@@H]4C=CC(=O)[C@]43C)[C@H]12	nt	nt	nt	nt	72*	nt
CCN1CC=C(c2c[nH]c3ccccc23)CC1	2	87*	2	-6	-8	73*
CC1CCC(C(C)C)C(OC(=O)Cn2c(COc3ccccc3)[n+](C)c3ccccc32)C1 (stereo not drawn)	nt	99*	nt	-7	12	101*
COc1ccc(-c2nc3ccccc3c(=O)n2-c2nccs2)cc1	3	-2	10	5	-2	0
COc1ccc(-[n+]2c(-c3ccccc3)cc(-c3ccc(C)cc3)cc2-c2ccccc2)cc1	nt	nt	nt	66*	nt	nt	IEC-6 cytotox cf=65*
COc1ccc(Oc2cc(NC(=O)c3nn(C)cc3[N+](=O)[O-])cc([N+](=O)[O-])c2)cc1	60	63*	95*	15	nt	42*
C/C(=C\c1ccc(N(C)C)cc1)[N+](=O)[O-]	3	32*	32	-3	0	-1	BaF3 parental 2=-3;JAK2V617F confrm=74*
Cn1c(O)c(C=Nc2ccc(F)cc2)c(=O)[nH]c1=O	nt	nt	nt	-11	nt	nt
COc1cc(OC)c(OC)cc1CNCCc1ccc2c(c1)OCO2	nt	nt	nt	7	nt	nt
SMILES	MT stabilizer	Ba/F3 V617F tox	APP 5UTR inh	IEC-6 tox	b-catenin transl	BaF3 parental	others
c1cncc(C2Nc3cccc4cccc(c34)N2)c1	nt	2	nt	38*!	0	2	IEC-6 cytotox cf=16
CCn1nc(-c2ccccc2)nc2c(=O)n(C)c(=O)nc1-2	3	9	4	99*	0	-1	IEC-6 cytotox cf=60*
Cc1ccc(CNCCc2ccccc2F)cc1	2	-1	12	-7	0	5
Cc1cc(OCC(=O)N2CCC(C(N)=O)CC2)c2c3c(c(=O)oc2c1)CCCC3	nt	nt	nt	-5	nt	nt
CC(=O)O[C@@]12CO[C@@H]1C[C@H](O)[C@@]1(C)C(=O)[C@H](O)C3=C(C)[C@@H](OC(=O)[C@H](O)[C@@H](NC(=O)c4ccccc4)c4ccccc4)C[C@@](O)([C@@H](OC(=O)c4ccccc4)C12)C3(C)C (stereo partly drawn)	nt	nt	nt	92*	nt	nt	IEC-6 cytotox cf=71*
Cc1cc(OC(C)C(=O)NCc2ccncc2)c2c3c(c(=O)oc2c1)CCC3 (stereo not drawn)	nt	nt	nt	9	nt	nt
COc1ccc(C2NCc3ccc4c(c3-n3cccc32)OCO4)cc1O (stereo not drawn)	29*	75*	94*	74*	nt	73*
Cc1cc(OC(C)C(=O)NCC(O)c2ccccc2)c2c3c(c(=O)oc2c1)CCC3 (stereo not drawn)	nt	nt	nt	-2	nt	nt
O=C(Nc1ccccc1)N1CCC2(CC1)OCCO2	3	30*	-17	0	-2	6	BaF3 parental 2=-7;JAK2V617F confrm=-10
COc1ccc(NC(=O)c2cn(CCC#N)nc2-c2cccc(Br)c2)cc1	nt	nt	nt	0	nt	nt
Cc1ccc2c(c1)N(C(C)C(=O)N1CCC3(CC1)OCCO3)C(=O)CO2 (stereo not drawn)	nt	nt	nt	2	nt	nt
CC1CCC/C=C/C2CC(O)CC2C(O)/C=C/C(=O)O1 (stereo not drawn)	35	62*	94*	101*	nt	0	BaF3 parental 2=103*;JAK2V617F confrm=67*;IEC-6 cytotox cf=100*
O=C(N=Nc1c(O)[nH]c(=O)[nH]c1=O)C1COc2cc3ccccc3cc2O1 (stereo not drawn)	4	-4	-28	-10	2	2
N#CCCn1cc(C(=O)Nc2ccccc2Br)c(-c2ccc([N+](=O)[O-])cc2)n1	2	1	22	-3	-2	6
C[C@H]1CCC/C=C/C2C[C@H](O)CC2[C@H](O)/C=C/C(=O)O1 (stereo partly drawn)	23	38*	91*	99*	31	6	BaF3 parental 2=107*;JAK2V617F confrm=78*;IEC-6 cytotox cf=102*
CCOc1cc2c(cc1OCC)-n1cccc1C(c1cccc(F)c1F)NC2 (stereo not drawn)	nt	nt	nt	0	nt	nt
CCCNC1=C(C)C(=O)C2=C(C1=O)C(COC(N)=O)[C@]1(OC)C3NC3CN21 (stereo partly drawn)	nt	82*	nt	8	0	62*
CC1CCCC(NC(=O)CNC(=S)N2CC3CC(C2)c2cccc(=O)n2C3)C1C (stereo not drawn)	nt	nt	nt	-1	nt	nt
O=C(NC12CC3CC(CC(C3)C1)C2)OC1CN2CCC1CC2 (stereo not drawn)	nt	-4	nt	3	-3	2
